# Measurements as given in article PMC7004521 (Cancer Science, 2019).
# “Also recorded” adds a separate entry of the source. Where two headings read alike, the source gives them in different places.
# Experiments:
# [1] = Dose-limiting toxicities, MTD and RP2D determination; assay type: in vivo, human
# [2] = test system: MET‐dysregulated advanced solid tumors; assay: Best overall response according to investigator; assay type: in vivo, human
# Outline: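 Patients with MET-dysregulated advanced solid tumours took oral twice-daily doses in 28-day cycles: 100–600 mg capsules or 400 mg tablets in escalation, and 600 mg capsules or 400 mg tablets in expansion. Tumours were assessed by CT, or by contrast MRI for GBM or when CT was contraindicated. Response was judged by the investigator per RECIST v1.0 (the ORR endpoint is defined per v1.1), or MacDonald criteria for GBM.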
# [3] = test system: advanced solid tumors; conditions: Japanese patients with advanced solid tumors; cited from earlier work
# [4] = test system: MET; conditions: biochemical assays; cited from earlier work
# [5] = test system: MET; conditions: cellular assays; cited from earlier work
# [6] = test system: other kinases; conditions: large panels of biochemical and binding assays; cited from earlier work
# [7] = dose‐expansion cohorts, N = 18 evaluable
# [8] = escalation 400 mg bid tablet n=5
# [9] = expansion RP2D gastric cancer n=9
# [10] = expansion RP2D other indications n=18
structure (smiles),measurement,setting,value
CNC(=O)c1ccc(-c2cnc3ncc(Cc4ccc5ncccc5c4)n3n2)cc1F [capmatinib],posterior probability of excessive toxicity (BLRM),"[1]; 600 mg bid dose level, dose‐escalation phase",20.1%
same,MTD,[1]; up to 600 mg bid capsules,not reached
same,Best overall response: Complete response,[2]; all escalations N=38,0 n (%)
same,Best overall response: Partial response,[2]; all escalations N=38,0 n (%)
same,Best overall response: Progressive disease,[2]; all escalations N=38,25 (66) n (%)
same,Best overall response: Unknown,[2]; all escalations N=38,3 (5) n (%)
same,Best overall response: Complete response,[2]; all expansions RP2D N=38,0 n (%)
same,Best overall response: Partial response,[2]; all expansions RP2D N=38,0 n (%)
same,tumor shrinkage,"[2]; dose escalation, 450 mg bid capsule, colon cancer and HCC",tumor shrinkage was observed in two patients; also recorded: tumor shrinkage was observed for two patients
same,patients with best percentage change from baseline in sum of tumor diameters <0,[2]; [7],7 n
same,patients with best percentage change from baseline in sum of tumor diameters >0,[2]; [7],11 n
same,Best overall response: Complete response,[2]; escalation 100 mg bid n=4,0 n (%)
same,Best overall response: Partial response,[2]; escalation 100 mg bid n=4,0 n (%)
same,Best overall response: Progressive disease,[2]; escalation 100 mg bid n=4,2 (50) n (%)
same,Best overall response: Stable disease,[2]; escalation 100 mg bid n=4,2 (50) n (%)
same,Best overall response: Unknown,[2]; escalation 100 mg bid n=4,0 n (%)
same,Best overall response: Complete response,[2]; escalation 200 mg bid n=5,0 n (%)
same,Best overall response: Partial response,[2]; escalation 200 mg bid n=5,0 n (%)
same,Best overall response: Progressive disease,[2]; escalation 200 mg bid n=5,4 (80) n (%)
same,Best overall response: Stable disease,[2]; escalation 200 mg bid n=5,1 (20) n (%)
same,Best overall response: Unknown,[2]; escalation 200 mg bid n=5,0 n (%)
same,Best overall response: Complete response,[2]; escalation 250 mg bid n=4,0 n (%)
same,Best overall response: Partial response,[2]; escalation 250 mg bid n=4,0 n (%)
same,Best overall response: Stable disease,[2]; escalation 250 mg bid n=4,1 (25) n (%)
same,Best overall response: Unknown,[2]; escalation 250 mg bid n=4,1 (25) n (%)
same,Best overall response: Complete response,[2]; escalation 350 mg bid n=3,0 n (%)
same,Best overall response: Partial response,[2]; escalation 350 mg bid n=3,0 n (%)
same,Best overall response: Progressive disease,[2]; escalation 350 mg bid n=3,2 (67) n (%)
same,Best overall response: Stable disease,[2]; escalation 350 mg bid n=3,1 (33) n (%)
same,Best overall response: Unknown,[2]; escalation 350 mg bid n=3,0 n (%)
same,Best overall response: Complete response,[2]; [8],0 n (%)
same,Best overall response: Partial response,[2]; [8],0 n (%)
same,Best overall response: Progressive disease,[2]; [8],3 (60) n (%)
same,Best overall response: Stable disease,[2]; [8],2 (40) n (%)
same,Best overall response: Unknown,[2]; [8],0 n (%)
same,Best overall response: Complete response,[2]; escalation 450 mg bid n=9,0 n (%)
same,Best overall response: Partial response,[2]; escalation 450 mg bid n=9,0 n (%)
same,Best overall response: Progressive disease,[2]; escalation 450 mg bid n=9,6 (67) n (%)
same,Best overall response: Stable disease,[2]; escalation 450 mg bid n=9,2 (22) n (%)
same,Best overall response: Unknown,[2]; escalation 450 mg bid n=9,1 (11) n (%)
same,Best overall response: Complete response,[2]; escalation 600 mg bid n=8,0 n (%)
same,Best overall response: Partial response,[2]; escalation 600 mg bid n=8,0 n (%)
same,Best overall response: Progressive disease,[2]; escalation 600 mg bid n=8,6 (75) n (%)
same,Best overall response: Stable disease,[2]; escalation 600 mg bid n=8,1 (13) n (%)
same,Best overall response: Unknown,[2]; escalation 600 mg bid n=8,1 (13) n (%)
same,Best overall response: Complete response,[2]; expansion RP2D HCC n=11,0 n (%)
same,Best overall response: Partial response,[2]; expansion RP2D HCC n=11,0 n (%)
same,Best overall response: Progressive disease,[2]; expansion RP2D HCC n=11,1 (9.1) n (%)
same,Best overall response: Stable disease,[2]; expansion RP2D HCC n=11,5 (46) n (%)
same,Best overall response: Unknown,[2]; expansion RP2D HCC n=11,5 (46) n (%)
same,Best overall response: Complete response,[2]; [9],0 n (%)
same,Best overall response: Partial response,[2]; [9],0 n (%)
same,Best overall response: Progressive disease,[2]; [9],3 (33) n (%)
same,Best overall response: Stable disease,[2]; [9],2 (22) n (%)
same,Best overall response: Unknown,[2]; [9],4 (44) n (%)
same,Best overall response: Complete response,[2]; [10],0 n (%)
same,Best overall response: Partial response,[2]; [10],0 n (%)
same,Best overall response: Progressive disease,[2]; [10],9 (50) n (%)
same,Best overall response: Stable disease,[2]; [10],5 (28) n (%)
same,Best overall response: Unknown,[2]; [10],4 (22) n (%)
same,stable disease,"[2]; expansion, other advanced solid tumor types, five of 18 patients",28%
same,tumor reduction in patients with GCN ≥6,"[2]; expansion, two other solid tumor patients",substantial tumor reduction
same,best overall response stable disease,[3],18.2%
same,IC50,[4],0.13 nM
same,IC50,[5],~1 nM
same,selectivity versus other kinases,[6],highly selective versus other kinases
